# Active and inactive are the calls of the source. The calls are words filed in the database; no cut-off is given here.
# What was measured:
# MCF7 [1] = test: Upregulation of ERalpha protein levels in human MCF7 cells at 10 uM after 6 hrs by Western blot method; type: functional, cell-based
# In short: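 MCF-7 human breast cancer cells exposed to 10 µM compound or DMSO vehicle for 6 h. Whole-cell protein extracted, and ERα protein level assessed by Western blotting against the DMSO-treated control.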
# MCF7 [2] = test: Downregulation of ERalpha protein levels in human MCF7 cells at 10 uM after 6 hrs by Western blot method; type: functional, cell-based
# In short: (§1)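 MCF-7 breast cancer cells were incubated with compound or DMSO vehicle for 6 h. Compound was given at 10 µM in single-dose comparisons, or at 1 to 30 µM in the dose series. Whole-cell protein was extracted and ERα protein level was assessed by Western blotting.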
# MCF7 [3] = test: Downregulation of ERalpha protein levels in human MCF7 cells at 1 to 30 uM after 6 hrs by Western blot method; type: functional, cell-based; in short: as §1
# [4] = molecular target: T1, Estrogen receptor (Homo sapiens) (UniProt P03372); test: Antagonist activity at ERalpha in human MCF7 cells assessed as inhibition of E2-induced pS2 mRNA expression after 9 hrs by RT-PCR analysis; type: cell-based
# T1 sequence (whole entry): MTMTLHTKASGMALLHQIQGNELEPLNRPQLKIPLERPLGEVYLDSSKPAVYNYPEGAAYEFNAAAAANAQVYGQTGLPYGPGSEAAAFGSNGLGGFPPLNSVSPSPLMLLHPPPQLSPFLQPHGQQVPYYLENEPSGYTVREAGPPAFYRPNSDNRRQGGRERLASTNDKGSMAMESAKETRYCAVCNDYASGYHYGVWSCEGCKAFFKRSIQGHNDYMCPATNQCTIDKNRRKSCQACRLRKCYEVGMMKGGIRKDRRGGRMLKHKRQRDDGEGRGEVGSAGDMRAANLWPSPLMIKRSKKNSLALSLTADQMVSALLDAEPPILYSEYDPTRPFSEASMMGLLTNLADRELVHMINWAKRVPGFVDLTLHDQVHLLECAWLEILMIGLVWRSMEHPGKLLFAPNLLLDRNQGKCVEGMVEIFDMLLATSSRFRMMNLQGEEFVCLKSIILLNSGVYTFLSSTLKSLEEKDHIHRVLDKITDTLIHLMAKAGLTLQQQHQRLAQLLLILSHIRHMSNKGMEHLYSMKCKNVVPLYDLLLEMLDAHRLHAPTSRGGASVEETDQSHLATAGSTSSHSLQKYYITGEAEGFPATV
# In short: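 MCF-7 cells treated with compound across 0.1 to 10 µM, with or without 10 nM E2, for 9 h. Total RNA was extracted and reverse-transcribed. pS2 mRNA was quantified by real-time PCR.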
# MCF7 [5] = test: Downregulation of ERalpha protein levels in human MCF7 cells at 10 uM after 6 hrs by Western blot method in presence of proteasome inhibitor MG132; type: functional, cell-based
# MCF7 [6] = test: Downregulation of ERalpha protein levels in human MCF7 cells at 30 uM after 6 hrs by Western blot method; type: functional, cell-based; in short: as §1
# MCF7 [7] = test: Downregulation of ERalpha protein levels in human MCF7 cells after 6 hrs by Western blot method; type: functional, cell-based; in short: as §1
compound,measurement,setting,value
CC/C(=C(\c1ccc(O)cc1)c1ccc(OCCNC)cc1)c1ccccc1,Activity,MCF7 [1],Active
CCCCCCCCCCCCN(C)CCOc1ccc(/C(=C(/CC)c2ccccc2)c2ccc(O)cc2)cc1,Activity,MCF7 [2],inactive
CCCCCCCCCCCCN(CCCCCCCCCCCC)CCOc1ccc(/C(=C(/CC)c2ccccc2)c2ccc(O)cc2)cc1,Activity,MCF7 [2],inactive
CCC(=C(c1ccc(O)cc1)c1ccc(OCCN(C)C)cc1)c1ccccc1,Activity,MCF7 [1],Active
CCCCCCCCCCCCCCCCCCNCCOc1ccc(/C(=C(/CC)c2ccccc2)c2ccc(O)cc2)cc1,Activity,MCF7 [2],inactive
CCCCCCNCCOc1ccc(/C(=C(/CC)c2ccccc2)c2ccc(O)cc2)cc1,Activity,MCF7 [3],inactive
same,Activity,MCF7 [2],inactive
CCCCCCCCCCCCNCCOc1ccc(/C(=C(/CC)c2ccccc2)c2ccc(O)cc2)cc1,inhibition,[4],Dose-dependent effect
same,Activity,MCF7 [5],inactive
same,Activity,MCF7 [6],Active
same,Activity,MCF7 [7],Dose-dependent effect
same,Activity,MCF7 [2],Active

# — ChEMBL document CHEMBL3098128, “Design and synthesis of tamoxifen derivatives as a selective estrogen receptor down-regulator” (Bioorg Med Chem Lett, 2014)
